This is a sample that favours compounds with a hit; in the whole collection about 6% have one here.
Pyk2 oligo antag: Pyk2 (human) oligomerization antagonism; Q14289; Q293 cells, Pyk2 FERM NanoBiT luminescence; stronger effect = lower value; z-score (the deposit names both 25 µM and 10 µM); hit rate 0.83% among 99,000; AID 1347419;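 active means Z-score of -3 or lower, scaled per plate to the spread of control and sample wells; inactive means z-score above -3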;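 further: negative z-score means lost luminescence so less FERM oligomerization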
Fibroblast inh: blocks proliferation of human lung fibroblasts; LL 47 human lung fibroblast viability, ATP luminescence; stronger effect = lower value; viability, % at 10 µM; hit rate 1.1% among 85,000; AID 719;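 active means viability at or below 50% in the single dose screen; inactive means viability above 50%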;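 further: compound exposure lasted 72 h before the ATP readout; 100% = median luminescence of untreated cell-only wells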
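Times – overnight cell rest, 72 h compound treatment at 37 °C · Test system – human lung fibroblast line LL 47, low passage · Amount – 1,150 cells in each well · Controls – cell-only wells, no compound · Doses – 0.1% DMSO in all compound wells · Measured by – CellTiter-Glo luminescence · Buffer or medium – IMEM plus 15% FBS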
Jurkat viability: cytotoxic compounds reducing Jurkat cell viability; Jurkat E6.1 viability, ATP luminescence, 48 h; inhibition, % at 4 µM; hit rate 1.2% among 56,000; AID 463;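 active means inhibition above the mean inhibition of all tested compounds plus 3 SD, cut at about 28% in these data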
HUVEC prolif 384: human endothelial cell proliferation inhibition; HUVEC proliferation, CellTiter-Glo luminescence, 72 h; stronger effect = lower value; viability, % at 10 µM (by protocol); hit rate 1.1% among 86,000; AID 648;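 active means viability at or below 30%; inactive means viability above 30%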;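 further: 100% = median luminescence of DMSO-only cell control wells on each plate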
H69AR growth 86K: growth inhibitors of human H69AR lung tumor cells; AID 598; viability, % at 10 µM; hit rate 6% among 85,000; H69AR lung tumor viability, ATP luminescence, 72 h; stronger effect = lower value;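 active means viability at or below 40%; inactive means viability above 40%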;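 further: multidrug resistant small cell line overexpressing MRP-1 efflux transporter; 100% = mean luminescence of untreated control wells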
cytoskel mod: cytoskeleton assembly modification. HUVEC TNFa F-actin phalloidin imaging, high content. inhibition, % at 2 µM. hit rate 0.18% among 91,000;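 active means inhibition above the batch mean plus 3 SD and confirmed as a hit by visual image inspection, cut at about 30% in these data, passing the limit was not always enough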
* = called active by the depositor; / = no result shown.

SMILES	Pyk2 oligo antag	Fibroblast inh	Jurkat viability	HUVEC prolif 384	H69AR growth 86K	cytoskel mod
CCOc1ccc2nc(NC(=O)C3CCN(c4cnccn4)CC3)sc2c1	-0.09	99	2	91	34*	20
Cc1ccc(NC(=O)c2ccc(-c3nn(C)c(=O)c4ccccc34)cc2)cc1	-0.81	106	/	67	35*	-3
COC(=O)c1c(NC(=O)CN2CCN(Cc3ccc4c(c3)OCO4)CC2)sc(C)c1C	-0.02	84	12	62	1.9*	13
Cc1ccc([N+](=O)[O-])cc1N=C(c1cccc([N+](=O)[O-])c1)N1CCOCC1	-1.4	/	/	/	/	-3
CCOC(=O)c1nnc(-c2cccs2)nc1Oc1ccccc1C(=O)OC	0.45	97	/	74	31*	-8
Cc1ccc(Cn2ccc(NC(=O)CCSc3nc(-c4ccco4)cc(C(F)(F)F)n3)n2)cc1	1.1	96	4	55	14*	-2
O=C(CN1CCN(S(=O)(=O)c2ccc(Br)cc2)CC1)Nc1ccc(F)cc1	-0.15	99	3	92	1.6*	-9
COCCNC(=O)NC1(C(F)(F)F)Oc2ccc(Cl)cc2O1 (centres undefined)	0.11	63	/	57	34*	-16
COc1ccc(-c2c/c(=N\c3nc(-c4ccccc4)c(C)s3)c3ccccc3o2)cc1O	-2.1	40*	/	34	31*	18
CCc1ccc(NC(=O)CN(c2ccc3c(c2)OCO3)S(=O)(=O)c2c(C)noc2C)cc1	/	94	-2	104	98	1
CC(=O)NC12CC3CC(C1)CC(C(=O)OCC(=O)Nc1ncc(Cl)cc1Cl)(C3)C2	0.05	98	5	90	83	/
O=C(NCc1ccco1)c1cccn2c(=O)c3cc4ccccc4cc3nc12	/	87	/	53	21*	7
O=C(NCC1CCN(c2ccc(S(=O)(=O)N3CCOCC3)cc2)CC1)c1cccc(Cl)c1	-0.16	96	/	81	49	37
Cc1cc(Nc2ccccc2)n(CCO)n1	1.9	105	/	100	103	0
COc1ccc(N=C2NC(=O)S/C2=C\c2ccc(N(C)C)cc2)cc1	-3.1*	93	/	103	74	7
O=C(N/N=C\c1ccc(F)cc1)c1csnn1	0.26	/	/	/	/	-18
CCC(c1nnnn1Cc1ccccc1)N(Cc1ccco1)Cc1cc2cc(OC)ccc2[nH]c1=O (centres undefined)	-0.39	84	17	74	16*	12
COc1ccccc1-c1cc(C(F)(F)F)nc(S(=O)(=O)CCCC(=O)N2CCCCC2C)n1 (centres undefined)	-1.1	/	58*	/	/	21
COC(=O)c1cc(OC)c(OC)cc1NC(=O)c1ccc(C)cc1	-1.1	94	/	68	16*	/
Cc1noc(C)c1C(=O)Nc1ccc(F)cc1F	-0.3	101	/	99	96	-9
COc1ccc(CCN2C(=O)c3[nH]nc(-c4ccccc4O)c3C2c2cccc(Cl)c2)cc1 (centres undefined)	-3.5*	54	/	15*	23*	11
CCOc1cccc(C(=O)Nc2nc(-c3ccc(S(=O)(=O)N4CCOCC4)cc3)cs2)c1	-2.2	83	4	81	32*	-17
COCCNC(=O)NC(=O)COC(=O)c1cc([N+](=O)[O-])ccc1Sc1nc(C)cs1	-0.59	91	/	92	69	15
O=[N+]([O-])c1cc(S(=O)(=O)C(F)(F)F)ccc1Sc1nc2ccccc2[nH]1	1.5	12*	/	18*	1.7*	-9
Cc1csc(NC(=O)c2ccc(C)c(S(=O)(=O)N3CCCCC3)c2)n1	0.42	96	1	90	84	10
SMILES	Pyk2 oligo antag	Fibroblast inh	Jurkat viability	HUVEC prolif 384	H69AR growth 86K	cytoskel mod
Cc1c(Br)c([N+](=O)[O-])nn1C(C)C(=O)NCc1ccco1 (centres undefined)	0.48	/	/	/	/	/
COc1ccccc1-n1cnnc1SCC(=O)Nc1nc(C)c(Cl)cc1Cl	0.04	100	/	94	86	32
CC(C)(C)NS(=O)(=O)c1ccc(Oc2ncc(C(F)(F)F)cc2Cl)cc1	0.66	/	/	/	/	61*
COCCn1ccc(O)c(Cc2ccccc2)c1=O	-1.5	/	/	/	/	-2
Cc1ccc(OCC(=O)Sc2ccc(C)cc2)cc1	0.87	97	/	69	17*	/
c1cn(CC2(Cn3ccnc3)COC2)cn1	-0.4	101	1	91	97	-18
O=C1C(Cl)=C(N2CCOCC2)C(=O)N1c1cccc(Cl)c1	0.23	/	2	102	0.8*	-20
Cc1cccc2c(=O)oc(-c3ccc4c(c3)C(=O)N(CC3CCCO3)C4=O)nc12 (centres undefined)	/	93	-1	97	104	-17
CCOC(=O)CN(C(=O)CSc1nnc(-c2cccc(OC)c2)o1)c1ccc(F)cc1	-1.3	96	1	111	74	-11
CCCc1c(C)c(C#N)c2nc3ccccc3n2c1NCCCN1CCOCC1	-0.76	/	/	/	/	-4
COc1ccc(NC(=O)CCc2c(C)nc3nc(C)nn3c2C)cc1	0.73	102	/	85	93	-4
CCOC(=O)Cc1c[nH]c2ccccc12	0.97	84	/	80	90	-11
CCNC(=S)NNC(=O)c1ccc(OC(F)F)cc1	0.17	/	/	/	/	-7
COc1ccc2nc(NC(=O)CSc3nnnn3C3CCCCC3)sc2c1	1.5	110	1	87	49	-6
CCC(C)NS(=O)(=O)c1ccc(NC(=O)c2c(-c3ccccc3)noc2C)cc1 (centres undefined)	/	81	1	88	97	-4
Cc1noc(C)c1CSc1nc2ccccc2nc1NS(=O)(=O)c1ccc(Cl)cc1	-0.92	99	76*	66	57	9
CCN=C(Nc1ccc2c(c1)OCO2)SC1CC(=O)N(c2ccc(OC)cc2)C1=O (centres undefined)	-1.8	96	/	82	85	-18
COC(=O)c1ccccc1NC(=O)c1ccc2c(c1)C(=O)N(Cc1ccco1)C2=O	1.3	107	-6	92	11*	2
COC(=O)CSc1nc(-c2cccs2)ccc1C#N	-0.24	96	/	100	37*	7
O=C(CSc1nnc(-c2cc(-c3cccs3)nc3ccccc23)o1)NC1CCCCC1	-1.1	107	/	49	23*	-3
CNc1cc(C)nc(-n2nc(C)cc2C)n1	0.34	88	4	116	75	11
CC(=O)N1CCN(c2ccc(Oc3nnnn3-c3ccccc3)cc2)CC1	1.3	105	9	107	97	36
CN1c2ccccc2C(C)(C)C12C=Cc1cc(O)ccc1O2 (centres undefined)	-1	/	54*	/	/	13
Nc1ccccc1Nc1ccccc1	-2	82	/	77	11*	7
O=C(N1CCOCC1)N1CCN(S(=O)(=O)N2CCOCC2)CC1	0.33	94	-1	86	100	13
Cc1ccc(S(=O)(=O)N(C)CCCC(=O)N2CCN(C=O)CC2)cc1	0.27	100	-13	104	87	-7
CCOc1ccc(OCC)c(-c2c(=O)n(OCc3ccccc3Br)c3ccccc3[n+]2[O-])c1	-1.4	/	/	/	/	18
CCCCN(C)S(=O)(=O)c1cc(Br)cc2c1N(C(=O)C1CC1)CC2	-0.46	92	/	77	31*	/
CSc1nc(C2CC2)cc(-c2cccs2)c1C#N	-1.1	32*	-2	30*	8.6*	-32

Assay outcomes deposited in PubChem by several laboratories.
